Data from paper PMC12744601 (Infection and Drug Resistance, 2025).
Converted amounts (≈) assume the structure as drawn.

Test system: daptomycin-non-susceptible VRE strain (clinical DRE isolate)
Assay: Minimum inhibitory concentration
Format: cell-based, Enterococcus faecium
In short: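 Clinical daptomycin-non-susceptible VRE isolate from a bloodstream infection. Species identified by VITEK 2. […] Fosfomycin MIC by agar dilution and ceftaroline MIC by broth microdilution. Breakpoints per CLSI.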

Row | MIC (Enterococcus, VRE) [µg/mL] | Compound | also measured
1 | > 8 | CCO/N=C(\C(=O)N[C@@H]1C(=O)N2C(C(=O)[O-])=C(Sc3nc(-c4cc[n+](C)cc4)cs3)CS[C@H]12)c1nsc(N)n1 [Ceftaroline, ceftaroline] | –
2 | – | CCCCCCCCCC(=O)N[C@@H](Cc1c[nH]c2ccccc12)C(=O)N[C@H](CC(N)=O)C(=O)N[C@@H](CC(=O)O)C(=O)N[C@@H]1C(=O)NCC(=O)N[C@@H](CCCN)C(=O)N[C@@H](CC(=O)O)C(=O)N[C@H](C)C(=O)N[C@@H](CC(=O)O)C(=O)NCC(=O)N[C@H](CO)C(=O)N[C@@H]([C@H](C)CC(=O)O)C(=O)N[C@@H](CC(=O)c2ccccc2N)C(=O)O[C@@H]1C [Daptomycin, daptomycin] | MIC (broth microdilution, cation-adjusted Mueller-Hinton broth supplemented with 50 mg/mL calcium, clinical DRE isolate): 8 µg/mL (≈ 4.94 µM)
3 | 128 (≈ 927 µM) | C[C@@H]1O[C@@H]1P(=O)(O)O [Fosfomycin, fosfomycin] | –
4 | – | CN[C@H](CC(C)C)C(=O)N[C@H]1C(=O)N[C@@H](CC(N)=O)C(=O)N[C@H]2C(=O)N[C@H]3C(=O)N[C@H](C(=O)N[C@H](C(=O)O)c4cc(O)cc(O)c4-c4cc3ccc4O)[C@H](O)c3ccc(c(Cl)c3)Oc3cc2cc(c3O[C@@H]2O[C@H](CO)[C@@H](O)[C@H](O)[C@H]2O[C@H]2C[C@](C)(N)[C@H](O)[C@H](C)O2)Oc2ccc(cc2Cl)[C@H]1O [vancomycin] | MIC (Sensititre GPN3F system, clinical DRE isolate): > 128 µg/mL
